The target of data set [1] is T1, Multidrug resistance protein CDR1 (Candida albicans, UniProt P43071). Put plainly: Displacement of [125I]IAAP from GFP-tagged Candida albicans CDR1 expressed in Saccharomyces cerevisiae. In a few lines: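 Crude membranes (50 μg) from S. cerevisiae AD-CDR1 cells were preincubated with compound for 10 min at 37°C in 50 mM Tris-HCl pH 7.5. They were then given 3–6 nM [125I]IAAP for 5 min under subdued light and UV-crosslinked at 365 nm for 10 min at room temperature. Cdr1p was immunoprecipitated with anti-GFP, run on 7% Tris-acetate gel, and the band quantified by phosphorimager.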

For data set [2], the target named is T1, Multidrug resistance protein CDR1. The experiment in a line: Inhibition of GFP-tagged Candida albicans CDR1 expressed in Saccharomyces cerevisiae assessed as inhibition of R6G efflux. The method in brief: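 S. cerevisiae AD-CDR1 cells were grown 5 h, then de-energized 45 min in 5 mM deoxyglucose/5 mM dinitrophenol in glucose-free PBS. Compound (10–100 μM) was added 5 min before 10 μM R6G, and cells were loaded 40 min at 30°C. After washing, efflux was started with 2% glucose. Supernatant A527 was read at 40 min, with glucose-free controls. Means of three independent experiments.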

Data set [3] concerns Candida albicans. Put plainly: Effect on CDR1 expression in Candida albicans at 100 uM by Western blot analysis. Type of data set: functional, organism-based.
In data set [4] the target is Multidrug resistance protein CDR1 (Candida albicans) (UniProt P43071). The note with it: 100 uM.
Data set [5] has the same target. The note with it: 100 uM. The source holds these as a separate data set.
Data set [6] deals with Saccharomyces cerevisiae. The experiment in a line: Toxicity against Saccharomyces cerevisiae AD1-8u after 48 hrs by MTT assay.
Data set [7] relates to Saccharomyces cerevisiae. Put plainly: Toxicity against PDR5-expressing Saccharomyces cerevisiae AD after 48 hrs by MTT assay.
For data set [8], the system named is Saccharomyces cerevisiae. Put plainly: Toxicity against CDR1-expressing Saccharomyces cerevisiae AD after 48 hrs by MTT assay.
Data set [9] has as its system Saccharomyces cerevisiae. The experiment in a line: Toxicity against CDR2-expressing Saccharomyces cerevisiae AD after 48 hrs by MTT assay.
For data set [10], the system named is Saccharomyces cerevisiae. Put plainly: Toxicity against Candida albicans MDR1-expressing Saccharomyces cerevisiae AD1-8u after 48 hrs by MTT assay.
Data set [11] relates to Candida albicans. The experiment in a line: Antifungal activity against Candida albicans by checkerboard method in presence of itraconazole. Type of data set: functional. In a few lines:
(§1)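 Checkerboard (CLSI method) on S. cerevisiae AD1-8u cells overexpressing GFP-tagged C. albicans Cdr1p (AD-CDR1). […] FIC = MIC in combination/MIC alone.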

Data set [12] has as its system COc1cc(/C=C/C(=O)CC(=O)/C=C/c2ccc(O)c(OC)c2)ccc1O. The note with it: Candida albicans.
The subject of data set [13] is Candida albicans. Put plainly: Antifungal activity against Candida albicans by checkerboard method in presence of R6G. The class given is functional. In a few lines:
as §1

Data set [14] relates to Candida albicans. Put plainly: Antifungal activity against Candida albicans by checkerboard method in presence of ketoconazole. The class given is functional. The method in brief: as §1
In data set [15] the test system is Candida albicans. Put plainly: Antifungal activity against Candida albicans by checkerboard method in presence of miconazole. Type of data set: functional. The method in brief: as §1

Calls of active or inactive are those of the source. No cut-off for these calls is given here.

On to `COc1cc(/C=C/C(=O)CC(=O)/C=C/c2ccc(O)c(OC)c2)ccc1O` [CURCUMIN], for which the IC50 in [1] stood at 14.2 µM; in [2], 40 µM; in [6], 422 µM; in data set [7] it was 498 µM; in [8] it was 493 µM; in data set [9] it was 411 µM. The same compound displayed an IC50 in data set [10] of 455 µM. The outcome in data set [3] was inactive. Further, the inhibition result in data set [4] is “Active”. In addition, the inhibition result in [5] was “inactive”.
For the compound `CCC(C)n1ncn(-c2ccc(N3CCN(c4ccc(OCC5COC(Cn6cncn6)(c6ccc(Cl)cc6Cl)O5)cc4)CC3)cc2)c1=O` (configuration not stated) [ITRACONAZOLE], in [11], the FIC was 0.005.
Consider “Multidrug resistance protein CDR1 (Candida albicans) (from UniProt P43071)”, for which the Km in data set [12] was determined as 5.87 µM.
On to `O=C(/C=C/c1ccc(O)cc1)CC(=O)/C=C/c1ccc(O)cc1` [BISDEMETHOXYCURCUMIN], for which, in data set [2], the IC50 turned out to be 40 µM.
On to `CC/N=c1\cc2oc3cc(NCC)c(C)cc3c(-c3ccccc3C(=O)OCC)c-2cc1C.Cl` [RHODAMINE 6G HYDROCHLORIDE], for which, in [13], the FIC was 0.0013.
As to `CC(=O)N1CCN(c2ccc(OCC3COC(Cn4ccnc4)(c4ccc(Cl)cc4Cl)O3)cc2)CC1` (configuration not stated) [KETOCONAZOLE], the FIC is on record as 0.0054 in data set [14] and 0.005 in [15].
With `COc1cc(/C=C/C(O)=C/C(=O)/C=C/c2ccc(O)cc2)ccc1O` [DEMETHOXYCURCUMIN], in [2], the IC50 is 45 µM.

Values taken from ChEMBL document CHEMBL1649543 (Antimicrob Agents Chemother, 2009).
